Experimental data published in ChEMBL document CHEMBL1122168, “Species- or isozyme-specific enzyme inhibitors. 6. Synthesis and evaluation of two-substrate condensation products as inhibitors of hexokinases and thymidine kinases” (J Med Chem, 1982).

Tests used:
[1] = molecular target: T1, Hexokinase-2 (Rattus norvegicus, UniProt P27881); assay: Evaluated for the inhibition constant Ki against Hexokinase, type II
T1 sequence (P27881 whole entry): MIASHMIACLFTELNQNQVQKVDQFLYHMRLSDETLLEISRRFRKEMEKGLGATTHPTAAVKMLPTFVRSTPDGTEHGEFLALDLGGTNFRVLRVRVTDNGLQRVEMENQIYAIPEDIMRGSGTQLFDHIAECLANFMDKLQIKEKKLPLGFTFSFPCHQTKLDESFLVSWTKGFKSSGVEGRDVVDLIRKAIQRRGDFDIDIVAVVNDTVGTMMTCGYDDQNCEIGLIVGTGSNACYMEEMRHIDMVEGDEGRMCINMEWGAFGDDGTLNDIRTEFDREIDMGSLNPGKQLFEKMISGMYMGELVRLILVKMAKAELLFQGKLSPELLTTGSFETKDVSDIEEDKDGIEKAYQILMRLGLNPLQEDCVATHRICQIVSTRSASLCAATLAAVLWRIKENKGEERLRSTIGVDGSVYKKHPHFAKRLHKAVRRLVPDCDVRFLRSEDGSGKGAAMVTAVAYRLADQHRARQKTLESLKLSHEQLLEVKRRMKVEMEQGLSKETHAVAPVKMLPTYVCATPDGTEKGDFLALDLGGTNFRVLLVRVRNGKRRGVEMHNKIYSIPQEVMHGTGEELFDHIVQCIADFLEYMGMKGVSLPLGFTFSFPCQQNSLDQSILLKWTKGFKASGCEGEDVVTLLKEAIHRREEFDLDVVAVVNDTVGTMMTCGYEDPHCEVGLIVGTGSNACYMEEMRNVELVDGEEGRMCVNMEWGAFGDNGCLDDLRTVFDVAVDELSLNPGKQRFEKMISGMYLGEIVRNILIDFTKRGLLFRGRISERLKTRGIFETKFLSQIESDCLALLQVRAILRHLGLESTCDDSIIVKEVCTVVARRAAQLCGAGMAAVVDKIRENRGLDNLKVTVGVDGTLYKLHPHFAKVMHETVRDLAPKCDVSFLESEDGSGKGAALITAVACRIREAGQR
Procedure, shortened: (§1)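 Yeast HK or rat HK II (isoelectric focusing, dialysed with 0.5 mM DTT). PK/LDH-coupled assay in 0.05 M Tris-HCl pH 7.6 with 6.6 mM MgCl2, 10 mM glucose, 0.45 mM NADH, 0.55 mM PEP, 20 mM KCl. NADH loss followed at 340 nm, 22 °C. Variable MgATP at 0.6–4.0 × KM. Inhibitors given as equimolar Mg complexes.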

[2] = molecular target: T2, Hexokinase-1 (Rattus norvegicus) (UniProt P05708); assay: Evaluated for the inhibition of Hexokinase, type I -catalyzed reactionsI at 0.6 mM concentration
T2 sequence (whole entry): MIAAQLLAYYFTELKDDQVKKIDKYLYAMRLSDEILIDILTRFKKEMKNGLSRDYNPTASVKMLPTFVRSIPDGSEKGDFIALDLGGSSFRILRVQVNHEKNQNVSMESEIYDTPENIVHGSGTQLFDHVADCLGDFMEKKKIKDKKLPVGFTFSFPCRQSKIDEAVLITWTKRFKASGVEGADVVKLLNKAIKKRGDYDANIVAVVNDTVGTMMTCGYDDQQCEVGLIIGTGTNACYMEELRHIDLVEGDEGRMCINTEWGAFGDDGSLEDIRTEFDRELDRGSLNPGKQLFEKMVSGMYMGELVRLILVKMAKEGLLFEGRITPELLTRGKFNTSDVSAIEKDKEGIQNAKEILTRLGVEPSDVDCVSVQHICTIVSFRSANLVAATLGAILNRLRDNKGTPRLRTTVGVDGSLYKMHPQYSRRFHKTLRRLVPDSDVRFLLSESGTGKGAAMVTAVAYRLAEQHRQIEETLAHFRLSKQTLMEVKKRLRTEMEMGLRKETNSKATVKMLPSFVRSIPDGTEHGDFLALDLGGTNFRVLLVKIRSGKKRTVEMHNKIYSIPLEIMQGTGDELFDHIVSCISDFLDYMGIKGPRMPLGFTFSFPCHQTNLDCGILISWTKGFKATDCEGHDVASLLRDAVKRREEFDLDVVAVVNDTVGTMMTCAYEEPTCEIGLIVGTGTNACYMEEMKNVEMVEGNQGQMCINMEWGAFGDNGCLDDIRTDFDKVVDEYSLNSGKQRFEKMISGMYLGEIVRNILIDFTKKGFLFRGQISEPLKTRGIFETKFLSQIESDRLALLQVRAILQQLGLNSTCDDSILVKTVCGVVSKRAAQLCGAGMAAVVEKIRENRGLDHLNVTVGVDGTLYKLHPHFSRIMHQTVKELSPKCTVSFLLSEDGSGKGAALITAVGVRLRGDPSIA
Procedure, shortened: (§2)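 Rat HK I, II or III from isoelectric focusing, dialysed with 0.5 mM DTT. PK/LDH-coupled assay in 0.05 M Tris-HCl pH 7.6 with 6.6 mM MgCl2, 10 mM α-D-glucose, 0.45 mM NADH, 0.55 mM PEP and 20 mM KCl. Reactions started with enzyme; rates read from 340 nm absorbance change at 22 °C.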

[3] = molecular target: T3, Hexokinase-2 (Rattus norvegicus) (UniProt P27881); assay: Evaluated for the inhibition of Hexokinase, type II catalyzed reactions at 0.6 mM concentration; procedure, shortened: as §2
T3 sequence (whole entry): T1 sequence (P27881 whole entry)

[4] = molecular target: T3, Hexokinase-2 (Rattus norvegicus); assay: Evaluated for the inhibition of Hexokinase, type II catalyzed reactionsI at 0.3 mM concentration; procedure, shortened: as §2
[5] = Evaluated for the inhibition constant Ki against hexokinase in yeast; set-up: species or system Saccharomyces cerevisiae; procedure, shortened: as §1
[6] = molecular target: T4, Hexokinase-3 (Rattus norvegicus) (UniProt P27926); assay: Evaluated for the inhibition of Hexokinase type III catalyzed reactions at 0.3 mM concentration; procedure, shortened: as §2
T4 sequence (whole entry): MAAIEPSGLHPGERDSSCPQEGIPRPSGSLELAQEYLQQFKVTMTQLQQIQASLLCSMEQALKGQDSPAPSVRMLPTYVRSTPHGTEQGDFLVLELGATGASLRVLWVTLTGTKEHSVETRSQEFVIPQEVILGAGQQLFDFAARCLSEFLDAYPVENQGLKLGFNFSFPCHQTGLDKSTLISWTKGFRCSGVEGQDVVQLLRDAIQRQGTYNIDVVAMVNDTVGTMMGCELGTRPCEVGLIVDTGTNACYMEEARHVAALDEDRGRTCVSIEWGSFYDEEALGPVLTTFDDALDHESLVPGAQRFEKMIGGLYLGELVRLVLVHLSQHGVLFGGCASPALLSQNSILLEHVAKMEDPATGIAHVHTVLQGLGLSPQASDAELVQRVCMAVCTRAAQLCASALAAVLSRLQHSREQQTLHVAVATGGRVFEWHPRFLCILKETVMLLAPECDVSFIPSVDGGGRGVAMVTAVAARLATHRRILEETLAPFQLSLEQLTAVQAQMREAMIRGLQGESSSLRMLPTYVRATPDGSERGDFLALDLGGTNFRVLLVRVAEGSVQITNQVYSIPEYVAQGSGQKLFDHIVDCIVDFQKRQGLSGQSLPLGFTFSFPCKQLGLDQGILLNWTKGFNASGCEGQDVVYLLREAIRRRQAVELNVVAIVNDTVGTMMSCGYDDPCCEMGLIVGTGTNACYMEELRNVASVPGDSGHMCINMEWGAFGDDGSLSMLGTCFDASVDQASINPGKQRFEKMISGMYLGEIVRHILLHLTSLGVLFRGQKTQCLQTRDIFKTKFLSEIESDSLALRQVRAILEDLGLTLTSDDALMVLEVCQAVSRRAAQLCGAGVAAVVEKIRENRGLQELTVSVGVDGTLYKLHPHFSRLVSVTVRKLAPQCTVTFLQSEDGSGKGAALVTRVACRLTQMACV

[7] = molecular target: T4, Hexokinase-3 (Rattus norvegicus); assay: Evaluated for the inhibition of Hexokinase type III catalyzed reactions at 0.6 mM concentration; procedure, shortened: as §2
[8] = molecular target: T2, Hexokinase-1 (Rattus norvegicus); assay: Evaluated for the inhibition of Hexokinase, type I -catalyzed reactions at 0.3 mM concentration; procedure, shortened: as §2
[9] = molecular target: T3, Hexokinase-2 (Rattus norvegicus); assay: Evaluated for the inhibition of Hexokinase, type II catalyzed reactions at 0.3 mM concentration; procedure, shortened: as §2
[10] = molecular target: T2, Hexokinase-1 (Rattus norvegicus); assay: Evaluated for the inhibition of Hexokinase, type I -catalyzed reactions at 0.6 mM concentration; procedure, shortened: as §2
[11] = system: Saccharomyces cerevisiae
[12] = substrate: Nc1ncnc2c1ncn2[C@@H]1O[C@H](COP(=O)(O)OP(=O)(O)OP(=O)(O)O)[C@@H](O)[C@H]1O
[13] = substrate: Cc1cn([C@H]2C[C@H](O)[C@@H](CO)O2)c(=O)[nH]c1=O
[14] = substrate: Nc1ncnc2c1ncn2[C@@H]1O[C@H](COP(=O)(O)OP(=O)(O)OP(=O)(O)O)[C@@H](O)[C@H]1O; remark: listed apart in the source
[15] = substrate: Cc1cn([C@H]2C[C@H](O)[C@@H](CO)O2)c(=O)[nH]c1=O; remark: listed apart in the source
[16] = substrate: Nc1ncnc2c1ncn2[C@@H]1O[C@H](COP(=O)(O)OP(=O)(O)OP(=O)(O)O)[C@@H](O)[C@H]1O; remark: listed apart in the source

`Nc1ncnc2c1ncn2C1O[C@H](COP(=O)(O)OP(=O)(O)OP(=O)(O)OC[C@@H]2O[C@@H](O)[C@@H](O)[C@H](O)[C@H]2O)[C@@H](O)[C@H]1O` (stereo partly specified) showed a Ki [1] of 2200 µM, an inhibition [2] of 5.6% and an inhibition [3] of 10.1%. It also gave an inhibition [4] of 4.4%, a Ki [5] of 1400 µM and an inhibition [6] of 3.1%. The inhibition [7] was 6.2% and the inhibition [8] was 9.3%.

`Nc1ncnc2c1ncn2C1O[C@H](COP(=O)(O)OP(=O)(O)OP(=O)(O)OP(=O)(O)OC[C@@H]2O[C@@H](O)[C@@H](O)[C@H](O)[C@H]2O)[C@@H](O)[C@H]1O` (stereo partly specified) gave an inhibition [9] of 28%, an inhibition [3] of 30% and a Ki [5] of 3500 µM. For the same molecule, the inhibition [6] was 6.5%, the inhibition [7] was 8.7% and the inhibition [10] was 8%. The inhibition [8] was 4.7%.

`Nc1ncnc2c1ncn2[C@@H]1O[C@H](COP(=O)(O)OP(=O)(O)OP(=O)(O)O)[C@@H](O)[C@H]1O` showed a Km [11] of 210 µM.

B1: Hexokinase-2 (Rattus norvegicus), P27881 (protein)
chain: T1 sequence (P27881 whole entry)
In the case of B1, the Km [12] is reported as 710 µM.

B2: Thymidine kinase, cytosolic (Rattus norvegicus), P27158 (protein)
chain: MSYINLPTVLPISPSKTRGQIQVILGPMFSGKSTELMRRVRRFQIAQYKCLVIKYAKDTRYSNSFSTHDRNTMDALPACMLKDVAQEALGVAVIGIDEGQFFPDIVDFCETMANTGKTVIV
Work on B2 yielded a Km [13] of 8 µM, a Km [14] of 190 µM and a Km [15] of 1.6 µM. The Km [16] was 180 µM.
